Laboratory results: ChEMBL document CHEMBL4270489, “Synthesis and in vitro and in vivo antitumour activity study of 11-hydroxyl esterified bergenin/cinnamic acid hybrids” (Eur J Med Chem, 2017)

What was measured:
Type in all cases: functional, cell-based
[1] = system: PC-3; experiment: Antiproliferative activity against human PC3 cells incubated for 48 to 72 hrs by MTT assay
Outline: (§1)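 MTT assay. Cells were grown in DMEM with 10% heat-inactivated FBS at 37°C under 5% CO₂. They were seeded at 5000/well in 5% FBS DMEM for 24 h, then given compound in DMSO at 0.1, 1, 10 and 100 µmol/L for 72 h (the table footnote says 48 h). MTT was added for 4 h, formazan was dissolved in DMSO and read at 570 nm. IC₅₀ was from ≥3 independent runs; >100 μM was given if 50% inhibition was not reached.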

[2] = system: A549; experiment: Antiproliferative activity against human A549 cells incubated for 48 to 72 hrs by MTT assay; outline: as §1
[3] = system: SGC-7901; experiment: Antiproliferative activity against human SGC7901 cells incubated for 48 to 72 hrs by MTT assay; outline: as §1
[4] = system: MCF7; experiment: Antiproliferative activity against human MCF7 cells incubated for 48 to 72 hrs by MTT assay; outline: as §1
[5] = system: HepG2; experiment: Antiproliferative activity against human HepG2 cells incubated for 48 to 72 hrs by MTT assay; outline: as §1

| SMILES | IC50 [1] [µM] | IC50 [2] [µM] | IC50 [3] [µM] | IC50 [4] [µM] | IC50 [5] [µM] |
| --- | --- | --- | --- | --- | --- |
| COc1c(O)cc2c(c1O)[C@@H]1O[C@H](COC(=O)/C=C/c3ccccc3)[C@@H](O)[C@H](O)[C@H]1OC2=O | 13.5 | 56.9 | 9.67 | > 100 | 18.5 |
| COc1c(O)cc2c(c1O)[C@@H]1O[C@H](COC(=O)/C=C/c3cc(F)cc(F)c3)[C@@H](O)[C@H](O)[C@H]1OC2=O | 46.2 | 28.4 | > 100 | 72.1 | > 100 |
| COc1c(O)cc2c(c1O)[C@@H]1O[C@H](COC(=O)/C=C/c3ccc(F)cc3)[C@@H](O)[C@H](O)[C@H]1OC2=O | 22.9 | > 100 | > 100 | 35.8 | 17.2 |
| COc1c(O)cc2c(c1O)[C@@H]1O[C@H](COC(=O)/C=C/c3ccc([N+](=O)[O-])cc3)[C@@H](O)[C@H](O)[C@H]1OC2=O | > 100 | > 100 | > 100 | > 100 | > 100 |
| COc1c(O)cc2c(c1O)[C@@H]1O[C@H](COC(=O)/C=C/c3ccc(C)cc3)[C@@H](O)[C@H](O)[C@H]1OC2=O | 30.2 | 10.3 | 11.4 | 20.2 | > 100 |
| COc1c(O)cc2c(c1O)[C@@H]1O[C@H](COC(=O)/C=C/c3ccc(Cl)c(Cl)c3)[C@@H](O)[C@H](O)[C@H]1OC2=O | > 100 | 63.2 | > 100 | > 100 | > 100 |
| COc1c(O)cc2c(c1O)[C@@H]1O[C@H](COC(=O)/C=C/c3ccc(C)c(C)c3)[C@@H](O)[C@H](O)[C@H]1OC2=O | > 100 | > 100 | > 100 | 59.5 | > 100 |
| COc1c(O)cc2c(c1O)[C@@H]1O[C@H](COC(=O)/C=C/c3ccc(Cl)cc3)[C@@H](O)[C@H](O)[C@H]1OC2=O | 86.5 | > 100 | > 100 | > 100 | > 100 |
